Source: ChEMBL document CHEMBL2177069, “Novel peptidomimetic compounds containing redox active chalcogens and quinones as potential anticancer agents” (Eur J Med Chem, 2012)

Key:
DU-145 = test: Cytotoxicity against human DU145 cells; assay type: functional
Saccharomyces cerevisiae [1] = test: Growth inhibition of GSH2-deficient Saccharomyces cerevisiae YOL049W mutant at 20 ug/disc after 24 to 48 hrs by agar diffusion assay; assay type: functional; conditions: read-out: DIZ
Summary of the method: (§1)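 S. cerevisiae deletion mutants or wild type grown on YPD, seeded into liquid agar medium at an optical density of 0.1. 6 mm paper discs soaked with methanolic compound solution were placed on the plates and incubated at 30 °C. Growth was checked after 1 and 2 days, and the inhibition zone diameter was recorded in mm.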

Saccharomyces cerevisiae [2] = test: Growth inhibition of GTT2-deficient Saccharomyces cerevisiae YLL060C mutant at 20 ug/disc after 24 to 48 hrs by agar diffusion assay; assay type: functional; conditions: read-out: DIZ; summary of the method: as §1
Saccharomyces cerevisiae [3] = test: Growth inhibition of POS5-deficient Saccharomyces cerevisiae YPL188W mutant at 20 ug/disc after 24 to 48 hrs by agar diffusion assay; assay type: functional; conditions: read-out: DIZ; summary of the method: as §1
Saccharomyces cerevisiae [4] = test: Growth inhibition of PST2-deficient Saccharomyces cerevisiae YDR032C mutant at 20 ug/disc 24 to 48 hrs by agar diffusion assay; assay type: functional; conditions: read-out: DIZ; summary of the method: as §1
Saccharomyces cerevisiae [5] = test: Growth inhibition of SOD2-deficient Saccharomyces cerevisiae YHR008C mutant at 20 ug/disc 24 to 48 hrs by agar diffusion assay; assay type: functional; conditions: read-out: DIZ; summary of the method: as §1
A498 [6] = test: Cytotoxicity against human A498 cells after 24 hrs by MTT assay; assay type: functional, cell-based; conditions: A498, 24 h
Summary of the method: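 MTT assay. Cells were seeded at 50,000 cells/mL in medium with 10% fetal calf serum and grown for two days at 37 °C, 10% CO2. Serial dilutions of compound were then added for 24 h. MTT was added (final 0.5 mg/mL) for 2 h, and the formazan was pelleted, washed, dissolved in isopropanol with 0.4% HCl and read at 590 nm. IC50 is the concentration giving 50% of untreated-control absorbance, taken from dose-response curves; mean of two parallel experiments.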

MDA-MB-468 = test: Cytotoxicity against human MDA-MB-468 cells; assay type: functional
T47D = test: Cytotoxicity against human T47D cells; assay type: functional
BT-549 = test: Cytotoxicity against human BT549 cells; assay type: functional
MDA-MB-231 = test: Cytotoxicity against human MDA-MB-231 cells; assay type: functional
MCF7 = test: Cytotoxicity against human MCF7 cells; assay type: functional
UO-31 = test: Cytotoxicity against human UO31 cells; assay type: functional
TK-10 = test: Cytotoxicity against human TK10 cells; assay type: functional
A498 [7] = test: Cytotoxicity against human A498 cells; assay type: functional
[8] = Cytotoxicity against human 786-O cells; assay type: functional
SK-OV-3 = test: Cytotoxicity against human SKOV3 cells; assay type: functional
OVCAR-8 = test: Cytotoxicity against human OVCAR8 cells; assay type: functional
NCI/ADR-RES = test: Cytotoxicity against human NCI/ADR-RES cells; assay type: functional
OVCAR-4 = test: Cytotoxicity against human OVCAR4 cells; assay type: functional
OVCAR-3 = test: Cytotoxicity against human OVCAR3 cells; assay type: functional
SK-MEL-2 = test: Cytotoxicity against human SK-MEL-2 cells; assay type: functional
Malme-3M = test: Cytotoxicity against human MALME-3M cells; assay type: functional
M14 = test: Cytotoxicity against human M14 cells; assay type: functional
U-251 = test: Cytotoxicity against human U251 cells; assay type: functional
LOX IMVI = test: Cytotoxicity against human LOXIMVI cells; assay type: functional
SNB-75 = test: Cytotoxicity against human SNB75 cells; assay type: functional
SF-539 = test: Cytotoxicity against human SF539 cells; assay type: functional
SF-295 = test: Cytotoxicity against human SF295 cells; assay type: functional
SW-620 = test: Cytotoxicity against human SW620 cells; assay type: functional
KM12 = test: Cytotoxicity against human KM12 cells; assay type: functional
HCT-15 = test: Cytotoxicity against human HCT15 cells; assay type: functional
HCC 2998 = test: Cytotoxicity against human HCC2998 cells; assay type: functional
NCI-H522 = test: Cytotoxicity against human NCI-H522 cells; assay type: functional
NCI-H322M = test: Cytotoxicity against human NCI-H322M cells; assay type: functional
NCI-H23 = test: Cytotoxicity against human NCI-H23 cells; assay type: functional
A549 = test: Cytotoxicity against human A549 cells; assay type: functional
RPMI-8226 = test: Cytotoxicity against human RPMI8226 cells; assay type: functional
MOLT-4 = test: Cytotoxicity against human MOLT4 cells; assay type: functional
HL-60 = test: Cytotoxicity against human HL60 cells; assay type: functional

CC1=C([Se]CC(OC(=O)[C@@H](CSSC(C)(C)C)NC(=O)C(C)(C)C)C(=O)NCCCCCC(=O)OCc2ccccc2)C(=O)c2ccccc2C1=O (stereo partly drawn)
GI50 (DU-145): 2.14 µM
LC50 (DU-145): 9.55 µM
TGI (DU-145; read-out: pTGI (converted)): 4.47 µM
zone of inhibition at 20 µg/disc (Saccharomyces cerevisiae [1]): 0 mm
zone of inhibition at 20 µg/disc (Saccharomyces cerevisiae [2]): 12 mm
zone of inhibition at 20 µg/disc (Saccharomyces cerevisiae [3]): 0 mm
zone of inhibition at 20 µg/disc (Saccharomyces cerevisiae [4]): 11 mm
zone of inhibition at 20 µg/disc (Saccharomyces cerevisiae [5]): 0 mm
IC50 (A498 [6]): 13 µM
GI50 (MDA-MB-468): 2.19 µM
LC50 (MDA-MB-468): 8.51 µM
TGI (MDA-MB-468; read-out: pTGI (converted)): 4.37 µM
GI50 (T47D): 2.19 µM
LC50 (T47D): > 100 µM
TGI (T47D; read-out: pTGI (converted)): 6.46 µM
GI50 (BT-549): 1.78 µM
LC50 (BT-549): 5.62 µM
TGI (BT-549; read-out: pTGI (converted)): 3.16 µM
GI50 (MDA-MB-231): 1.91 µM
LC50 (MDA-MB-231): 9.33 µM
TGI (MDA-MB-231; read-out: pTGI (converted)): 4.27 µM
GI50 (MCF7): 3.02 µM
LC50 (MCF7): 50.1 µM
TGI (MCF7; read-out: pTGI (converted)): 9.77 µM
GI50 (UO-31): 1.48 µM
LC50 (UO-31): 6.76 µM
TGI (UO-31; read-out: pTGI (converted)): 3.16 µM
GI50 (TK-10): 2.4 µM
LC50 (TK-10): 8.13 µM
TGI (TK-10; read-out: pTGI (converted)): 4.47 µM
GI50 (A498 [7]): 1.62 µM
LC50 (50% lethal concentration) (A498 [7]): 56.2 µM
TGI (A498 [7]; read-out: pTGI (converted)): 4.79 µM
GI50 ([8]; 786-0): 2.09 µM
LC50 ([8]; 786-0): 6.31 µM
TGI ([8]; 786-0, read-out: pTGI (converted)): 3.63 µM
GI50 (SK-OV-3): 1.55 µM
LC50 (SK-OV-3): 5.5 µM
TGI (SK-OV-3; read-out: pTGI (converted)): 2.95 µM
GI50 (OVCAR-8): 2 µM
LC50 (OVCAR-8): 7.08 µM
TGI (OVCAR-8; read-out: pTGI (converted)): 3.8 µM
GI50 (NCI/ADR-RES): 3.39 µM
CC50 (NCI/ADR-RES; read-out: pLC50 (the source's name) (converted)): > 100 µM
TGI (NCI/ADR-RES; read-out: pTGI (converted)): 11.5 µM
GI50 (OVCAR-4): 1.58 µM
LC50 (OVCAR-4): 5.62 µM
TGI (OVCAR-4; read-out: pTGI (converted)): 2.95 µM
GI50 (OVCAR-3): 1.86 µM
LC50 (OVCAR-3): 6.17 µM
TGI (OVCAR-3; read-out: pTGI (converted)): 3.39 µM
GI50 (SK-MEL-2): 2.24 µM
LC50 (SK-MEL-2): 39.8 µM
TGI (SK-MEL-2; read-out: pTGI (converted)): 5.01 µM
GI50 (Malme-3M): 2.51 µM
LC50 (Malme-3M): 13.5 µM
TGI (Malme-3M; read-out: pTGI (converted)): 5.13 µM
GI50 (M14): 2.04 µM
LC50 (M14): 7.94 µM
TGI (M14; read-out: pTGI (converted)): 4.07 µM
GI50 (U-251): 1.26 µM
LC50 (U-251): 6.31 µM
TGI (U-251; read-out: pTGI (converted)): 2.82 µM
GI50 (LOX IMVI): 2.57 µM
LC50 (LOX IMVI): 42.7 µM
TGI (LOX IMVI; read-out: pTGI (converted)): 7.59 µM
GI50 (SNB-75): 1.38 µM
LC50 (SNB-75): 5.13 µM
TGI (SNB-75; read-out: pTGI (converted)): 2.69 µM
GI50 (SF-539): 1.91 µM
LC50 (SF-539): 5.89 µM
TGI (SF-539; read-out: pTGI (converted)): 3.39 µM
GI50 (SF-295): 0.316 µM
LC50 (SF-295): > 100 µM
TGI (SF-295; read-out: pTGI (converted)): 1.95 µM
GI50 (SW-620): 2.29 µM
LC50 (SW-620): 15.8 µM
TGI (SW-620; read-out: pTGI (converted)): 5.25 µM
GI50 (KM12): 1.78 µM
LC50 (KM12): 6.76 µM
TGI (KM12; read-out: pTGI (converted)): 3.47 µM
GI50 (HCT-15): 3.24 µM
LC50 (HCT-15): 66.1 µM
TGI (HCT-15; read-out: pTGI (converted)): 12.9 µM
GI50 (HCC 2998): 2.19 µM
LC50 (HCC 2998): 7.24 µM
TGI (HCC 2998; read-out: pTGI (converted)): 3.98 µM
GI50 (NCI-H522): 1.7 µM
LC50 (NCI-H522): 6.17 µM
TGI (NCI-H522; read-out: pTGI (converted)): 3.24 µM
GI50 (NCI-H322M): 0.398 µM
LC50 (NCI-H322M): > 100 µM
TGI (NCI-H322M; read-out: pTGI (converted)): 2.29 µM
GI50 (NCI-H23): 2.4 µM
LC50 (NCI-H23): > 100 µM
TGI (NCI-H23; read-out: pTGI (converted)): 7.08 µM
GI50 (A549): 2.09 µM
LC50 (A549): > 100 µM
TGI (A549; read-out: pTGI (converted)): 5.37 µM
GI50 (RPMI-8226): 2.34 µM
LC50 (RPMI-8226): > 100 µM
TGI (RPMI-8226; read-out: pTGI (converted)): 6.76 µM
GI50 (MOLT-4): 3.24 µM
LC50 (MOLT-4): > 100 µM
TGI (MOLT-4; read-out: pTGI (converted)): 9.55 µM
GI50 (HL-60): 2.51 µM
LC50 (HL-60): > 100 µM
TGI (HL-60; read-out: pTGI (converted)): 6.03 µM
